Nine compounds from ChEMBL document CHEMBL3112535, “Undesired versus designed enzymatic cleavage of linkers for liver targeting” (Bioorg Med Chem Lett, 2014) can be followed below.

Data set [1] addresses T1, Cocaine esterase (Homo sapiens, UniProt O00748).
T1 sequence (O00748 whole entry): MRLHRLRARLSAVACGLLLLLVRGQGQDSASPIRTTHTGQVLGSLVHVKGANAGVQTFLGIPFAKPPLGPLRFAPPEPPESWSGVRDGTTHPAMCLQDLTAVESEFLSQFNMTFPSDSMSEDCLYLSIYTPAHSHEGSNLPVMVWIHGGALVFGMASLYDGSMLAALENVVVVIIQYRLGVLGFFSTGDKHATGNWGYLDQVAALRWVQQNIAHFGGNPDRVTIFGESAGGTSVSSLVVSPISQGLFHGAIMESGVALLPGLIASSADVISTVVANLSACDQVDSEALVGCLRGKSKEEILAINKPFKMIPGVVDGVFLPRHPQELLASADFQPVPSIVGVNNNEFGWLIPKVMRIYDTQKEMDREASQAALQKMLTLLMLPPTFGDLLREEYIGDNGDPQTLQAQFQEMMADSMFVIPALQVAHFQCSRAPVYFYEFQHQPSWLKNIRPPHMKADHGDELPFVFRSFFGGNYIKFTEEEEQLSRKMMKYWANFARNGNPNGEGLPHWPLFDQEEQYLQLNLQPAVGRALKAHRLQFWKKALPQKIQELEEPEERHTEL
The experiment in a line: Metabolic stability of the compound in human intestinal microsomes assessed as carboxylesterase-2-mediated hydrolysis by measuring intrinsic clearance at 1 uM in absence of NADPH. The format is ADME, Intestine. The procedure, abridged: (§1)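 Pooled mixed-gender human liver (N = 50) or intestinal (N = 6) microsomes at 0.5 or 0.76 mg/mL final, in 100 mM potassium phosphate pH 7.4, prewarmed 5 min at 37 °C. Substrate 1 µM, n = 2, final DMSO 0.025% and acetonitrile 0.98%. Aliquots taken over 0–60 min into acetonitrile with terfenadine internal standard. Parent loss by LC–MS/MS. CLint = 0.693·(mL incubation)/(t1/2·protein concentration).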

The target of data set [2] is T2, Liver carboxylesterase 1 (Homo sapiens, UniProt P23141).
T2 sequence (P23141 whole entry): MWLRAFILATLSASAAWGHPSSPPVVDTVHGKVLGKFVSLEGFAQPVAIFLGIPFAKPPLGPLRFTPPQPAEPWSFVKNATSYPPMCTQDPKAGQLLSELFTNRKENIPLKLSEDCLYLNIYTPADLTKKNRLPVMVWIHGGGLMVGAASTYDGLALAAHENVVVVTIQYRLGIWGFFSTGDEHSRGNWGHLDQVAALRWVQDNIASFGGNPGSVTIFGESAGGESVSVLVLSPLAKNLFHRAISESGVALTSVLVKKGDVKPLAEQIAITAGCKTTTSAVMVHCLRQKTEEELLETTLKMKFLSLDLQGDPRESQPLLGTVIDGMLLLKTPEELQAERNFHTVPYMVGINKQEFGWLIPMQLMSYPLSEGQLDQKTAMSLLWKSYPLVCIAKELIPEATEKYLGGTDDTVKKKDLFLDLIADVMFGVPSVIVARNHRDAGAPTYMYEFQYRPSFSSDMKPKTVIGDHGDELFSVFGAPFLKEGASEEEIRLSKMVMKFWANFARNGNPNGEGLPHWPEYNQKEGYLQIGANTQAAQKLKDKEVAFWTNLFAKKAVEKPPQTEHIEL
Description: (§2) Metabolic stability of the compound in human liver microsomes assessed as carboxylesterase-1-mediated hydrolysis by measuring half life in absence of NADPH. The data set is classed as ADME. The conditions noted are these: microsomes. The procedure, abridged: as §1
For orientation: Microsomes from liver hold many membrane-bound enzymes, among them those of drug oxidation.

The target in data set [3] is T1, Cocaine esterase. The experiment in a line: (§3) Metabolic stability of the compound in human intestinal microsomes assessed as carboxylesterase-2-mediated hydrolysis by measuring half life in absence of NADPH. As to conditions: microsomes. The format is ADME, Intestine. The procedure, abridged:
as §1

In data set [4] the target is T2, Liver carboxylesterase 1. The experiment in a line: Metabolic stability of the compound in human liver microsomes assessed as carboxylesterase-1-mediated hydrolysis by measuring intrinsic clearance at 1 uM in absence of NADPH. The data set is classed as ADME. The procedure, abridged:
as §1

For data set [5], the target named is T1, Cocaine esterase. Description: Metabolic stability of the compound assessed as recombinant carboxylesterase-2 (unknown origin)-mediated hydrolysis after 60 mins. The data set is classed as ADME. The conditions noted are these: 1 h. The procedure, abridged: (§4)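 Metabolite identification. Substrate at 10 µM final (DMSO stock diluted in acetonitrile) incubated 1 h at 37 °C, pH 7.4, n = 1, with one of: recombinant CE-1 bactosomes, recombinant CE-2 bactosomes, control E. coli cytosol, or human liver or intestinal microsomes. Quench in acetonitrile, centrifuge, dry supernatant under nitrogen, reconstitute in mobile phase. Metabolite formation read by LC–MS/MS.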

Data set [6] addresses T2, Liver carboxylesterase 1. The experiment in a line: Metabolic stability of the compound assessed as recombinant carboxylesterase-1 (unknown origin)-mediated hydrolysis after 60 mins. The data set is classed as ADME. As to conditions: 1 h. In outline:
as §4

The next data set has as its target T3, carboxylesterase-1 (Homo sapiens, UniProt P23141).
T3 sequence (P23141 whole entry): T2 sequence (P23141 whole entry)
The description is as §2. The data set is classed as ADME. As to conditions: liver microsomes. In outline: as §1

The next data set has as its target T4, carboxylesterase-2 (Homo sapiens, UniProt O00748).
T4 sequence (O00748 whole entry): T1 sequence (O00748 whole entry)
The data set is described as §3. The data set is classed as ADME, Intestine. As to conditions: intestinal microsomes. The procedure, abridged:
as §1

As usually defined, the half-life is how long it takes for the measured level to halve.

Consider `C#CCC(CCCNC(=O)OC)C(=O)Oc1ccc(Oc2ccc(CN(Cc3ccccc3)c3cccc(NS(C)(=O)=O)c3C)cc2)cc1` (centres undefined), for which, at Cocaine esterase [1], the CL was found to be 1700 µL/min/mg. For the same compound, the t1/2 on Liver carboxylesterase 1 [2] was 2.5 min; at Cocaine esterase [3], 0.84 min. Further, the CLint on Liver carboxylesterase 1 [4] was 550 µL/min/mg.

With `COC(=O)NCCCC(C)(C)C(=O)Oc1ccc(Oc2ccc(CN(Cc3ccccc3)c3cccc(NS(C)(=O)=O)c3C)cc2)cc1`, the CL at Cocaine esterase [1] came out at 1000 µL/min/mg. Moreover, the t1/2 on Liver carboxylesterase 1 [2] was 5.7 min; on Cocaine esterase [3], 1.4 min. The CLint at Liver carboxylesterase 1 [4] amounted to 240 µL/min/mg.

On to `COC(=O)NCCCC(C)C(=O)Oc1ccc(Oc2ccc(CN(Cc3ccccc3)c3cccc(NS(C)(=O)=O)c3C)cc2)cc1` (centres undefined), for which the CL at Cocaine esterase [1] came out at 2600 µL/min/mg. For the same compound, the t1/2 at Liver carboxylesterase 1 [2] came to 1.3 min; at Cocaine esterase [3], 0.53 min. Further, the CLint at Liver carboxylesterase 1 [4] turned out to be 1000 µL/min/mg.

On to `C#CCC(CCCNC(=O)OC)C(=O)OCCOc1ccc(Oc2ccc(CN(Cc3ccccc3)c3cccc(NS(C)(=O)=O)c3C)cc2)cc1` (centres undefined), for which the CL on Cocaine esterase [1] came out at 1900 µL/min/mg. Besides, the t1/2 at Liver carboxylesterase 1 [2] is given as 1.8 min; on Cocaine esterase [3], 0.73 min. In addition, the CLint at Liver carboxylesterase 1 [4] is 770 µL/min/mg. The Stability entry at Cocaine esterase [5] is “Unstable”; at Liver carboxylesterase 1 [6], “Stable”.

Consider `COC(=O)NCCCC(C)(Cc1ccccc1)C(=O)Oc1ccc(Oc2ccc(CN(Cc3ccccc3)c3cccc(NS(C)(=O)=O)c3C)cc2)cc1` (centres undefined), for which, on Cocaine esterase [1], the CL stood at 43 µL/min/mg. Also, the t1/2 at Liver carboxylesterase 1 [2] came to 73 min; on Cocaine esterase [3], 32 min. The CLint on Liver carboxylesterase 1 [4] is 19 µL/min/mg. Moreover, the Stability result is “Unstable” at Cocaine esterase [5] and “Stable” on Liver carboxylesterase 1 [6].

Take `COC(=O)NCCCC(Cc1ccccc1)C(=O)Oc1ccc(Oc2ccc(CN(Cc3ccccc3)c3cccc(NS(C)(=O)=O)c3C)cc2)cc1` (centres undefined): the CL at Cocaine esterase [1] is 140 µL/min/mg. For the same compound, the results for the t1/2 at Liver carboxylesterase 1 [2] and on Cocaine esterase [3] were 19 min and 9.9 min, respectively. Moreover, the CLint at Liver carboxylesterase 1 [4] is 73 µL/min/mg.

Turning to `COC(=O)NCCCC(CC(C)C)C(=O)Oc1ccc(Oc2ccc(CN(Cc3ccccc3)c3cccc(NS(C)(=O)=O)c3C)cc2)cc1` (centres undefined), on Cocaine esterase [1], the CL is 220 µL/min/mg. Further, the half-life is 17 min at carboxylesterase-1 and 6.3 min on carboxylesterase-2. Also, the CLint on Liver carboxylesterase 1 [4] was 82 µL/min/mg.

In the case of `COC(=O)NCCCC(Cc1cn(Cc2ccccc2)nn1)C(=O)OCCOc1ccc(Oc2ccc(CN(Cc3ccccc3)c3cccc(NS(C)(=O)=O)c3C)cc2)cc1` (centres undefined), the CL at Cocaine esterase [1] amounted to 240 µL/min/mg. For the same compound, the t1/2 is 5.3 min at Liver carboxylesterase 1 [2] and 3.8 min on Cocaine esterase [3]. Further, the CLint at Liver carboxylesterase 1 [4] is 170 µL/min/mg. Also, the figures for the Stability result on Cocaine esterase [5] and on Liver carboxylesterase 1 [6] were “Unstable” and “Stable”, respectively.

With `COC(=O)NCCCC(Cc1cn(Cc2ccccc2)nn1)C(=O)Oc1ccc(Oc2ccc(CN(Cc3ccccc3)c3cccc(NS(C)(=O)=O)c3C)cc2)cc1` (centres undefined), the CL at Cocaine esterase [1] worked out at 480 µL/min/mg. Also, the t1/2 is 6.7 min at Liver carboxylesterase 1 [2] and 1.9 min on Cocaine esterase [3]. Further, on Liver carboxylesterase 1 [4], the CLint came to 140 µL/min/mg. For the same compound, the values for the Stability result at Cocaine esterase [5] and at Liver carboxylesterase 1 [6] were “Unstable” and “Stable”, respectively.
